Test results published in ChEMBL document CHEMBL1240337, “Identification of proteases that regulate erythrocyte rupture by the malaria parasite Plasmodium falciparum” (Nat Chem Biol, 2008).
Active and inactive are the calls of the source. The calls are words filed in the database; no cut-off is given here.

What was measured:
[1] = molecular target: T1, Probable cathepsin C (Plasmodium falciparum 3D7) (UniProt Q8IIJ9); test: Inhibition of Plasmodium falciparum 3D7 cathepsin C by fluorescence spectrophotometry
T1 sequence (whole entry): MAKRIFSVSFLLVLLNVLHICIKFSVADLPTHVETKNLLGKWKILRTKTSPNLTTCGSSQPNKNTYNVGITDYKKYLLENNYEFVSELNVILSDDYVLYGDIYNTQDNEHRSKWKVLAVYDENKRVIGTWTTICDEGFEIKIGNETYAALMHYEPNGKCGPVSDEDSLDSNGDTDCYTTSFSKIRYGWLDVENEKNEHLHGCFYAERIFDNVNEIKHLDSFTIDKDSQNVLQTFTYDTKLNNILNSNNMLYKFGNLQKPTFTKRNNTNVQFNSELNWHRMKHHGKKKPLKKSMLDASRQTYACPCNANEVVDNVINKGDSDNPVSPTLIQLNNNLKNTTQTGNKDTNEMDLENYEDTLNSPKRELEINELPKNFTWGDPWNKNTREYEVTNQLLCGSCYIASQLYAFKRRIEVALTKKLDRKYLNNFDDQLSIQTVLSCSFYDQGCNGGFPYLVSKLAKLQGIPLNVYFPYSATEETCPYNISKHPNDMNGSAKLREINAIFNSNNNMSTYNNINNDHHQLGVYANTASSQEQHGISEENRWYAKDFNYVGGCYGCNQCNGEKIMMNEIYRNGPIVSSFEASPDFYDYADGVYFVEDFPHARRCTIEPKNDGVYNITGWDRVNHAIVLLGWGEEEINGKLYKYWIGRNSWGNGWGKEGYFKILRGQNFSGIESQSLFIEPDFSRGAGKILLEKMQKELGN

Plasmodium falciparum [2] = test: Antiplasmodial activity against Plasmodium falciparum infected in human erythrocytes assessed as blockade of parasite-mediated rupture of erythrocytes by Giemsa staining; format: functional, organism-based
Procedure, shortened: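 Giemsa-stained thin blood films were read from schizonts exposed at 36 h post invasion to 10 µM inhibitor, to assess rupture and morphology.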

[3] = molecular target: T2, Protease, putative (Plasmodium falciparum 3D7) (UniProt Q8I1Y2); test: Inhibition of Plasmodium falciparum 3D7 PFD0230c by fluorescence spectrophotometry
T2 sequence (whole entry): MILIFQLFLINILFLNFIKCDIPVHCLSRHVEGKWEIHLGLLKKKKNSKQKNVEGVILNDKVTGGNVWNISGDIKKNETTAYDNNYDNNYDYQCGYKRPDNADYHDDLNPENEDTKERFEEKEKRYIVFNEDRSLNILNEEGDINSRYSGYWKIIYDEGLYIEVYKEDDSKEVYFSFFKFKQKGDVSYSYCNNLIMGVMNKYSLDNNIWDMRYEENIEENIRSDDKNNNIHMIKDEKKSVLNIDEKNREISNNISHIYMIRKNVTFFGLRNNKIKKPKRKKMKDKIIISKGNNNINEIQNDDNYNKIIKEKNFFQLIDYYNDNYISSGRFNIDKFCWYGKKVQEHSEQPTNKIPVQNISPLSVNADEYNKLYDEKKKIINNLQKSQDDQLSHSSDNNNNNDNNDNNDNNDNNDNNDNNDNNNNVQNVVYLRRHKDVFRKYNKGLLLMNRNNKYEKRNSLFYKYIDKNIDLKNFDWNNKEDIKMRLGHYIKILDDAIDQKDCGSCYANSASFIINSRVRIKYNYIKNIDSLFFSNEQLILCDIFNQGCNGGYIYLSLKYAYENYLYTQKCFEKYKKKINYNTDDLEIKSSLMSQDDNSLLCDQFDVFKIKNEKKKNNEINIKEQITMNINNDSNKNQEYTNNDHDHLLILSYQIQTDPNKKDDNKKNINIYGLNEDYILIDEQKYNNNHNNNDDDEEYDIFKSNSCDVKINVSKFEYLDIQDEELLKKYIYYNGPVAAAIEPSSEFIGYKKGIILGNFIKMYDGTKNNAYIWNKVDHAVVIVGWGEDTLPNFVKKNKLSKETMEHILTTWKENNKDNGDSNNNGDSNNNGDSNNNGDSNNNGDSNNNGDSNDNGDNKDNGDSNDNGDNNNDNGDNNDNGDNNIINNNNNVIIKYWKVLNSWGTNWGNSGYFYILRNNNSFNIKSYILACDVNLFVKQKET

Plasmodium falciparum [4] = test: Antiplasmodial activity against Plasmodium falciparum schizont infected in human erythrocytes assessed as inhibition of ring-stage parasite growth at 1 to 50 uM after 24 by propidium iodide staining-based FACS analysis; format: functional, organism-based
[5] = molecular target: T3, Falcipain-3 (Plasmodium falciparum 3D7) (UniProt Q8IIL0); test: Inhibition of Plasmodium falciparum 3D7 falcipain-3 by fluorescence spectrophotometry
T3 sequence (whole entry): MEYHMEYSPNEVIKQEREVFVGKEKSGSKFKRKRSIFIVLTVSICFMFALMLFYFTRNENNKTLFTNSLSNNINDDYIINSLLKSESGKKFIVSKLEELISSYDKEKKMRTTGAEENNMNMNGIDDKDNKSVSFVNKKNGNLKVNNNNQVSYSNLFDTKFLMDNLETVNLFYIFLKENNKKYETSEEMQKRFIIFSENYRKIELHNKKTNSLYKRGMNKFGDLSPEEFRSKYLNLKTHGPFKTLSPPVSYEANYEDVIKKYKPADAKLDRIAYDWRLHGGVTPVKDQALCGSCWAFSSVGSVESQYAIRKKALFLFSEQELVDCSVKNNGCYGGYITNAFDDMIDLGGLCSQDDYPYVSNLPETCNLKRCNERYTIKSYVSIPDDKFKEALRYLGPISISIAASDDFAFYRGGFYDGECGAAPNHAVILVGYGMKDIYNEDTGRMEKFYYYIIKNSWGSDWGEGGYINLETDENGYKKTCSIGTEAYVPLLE

Plasmodium falciparum [6] = test: Inhibition of Plasmodium falciparum 3D7 falcipain-2 by fluorescence spectrophotometry
[7] = molecular target: T4, Preprocathepsin c, putative (Plasmodium falciparum 3D7) (UniProt Q8I0V1); test: Inhibition of Plasmodium falciparum 3D7 PFL2290w by fluorescence spectrophotometry
T4 sequence (whole entry): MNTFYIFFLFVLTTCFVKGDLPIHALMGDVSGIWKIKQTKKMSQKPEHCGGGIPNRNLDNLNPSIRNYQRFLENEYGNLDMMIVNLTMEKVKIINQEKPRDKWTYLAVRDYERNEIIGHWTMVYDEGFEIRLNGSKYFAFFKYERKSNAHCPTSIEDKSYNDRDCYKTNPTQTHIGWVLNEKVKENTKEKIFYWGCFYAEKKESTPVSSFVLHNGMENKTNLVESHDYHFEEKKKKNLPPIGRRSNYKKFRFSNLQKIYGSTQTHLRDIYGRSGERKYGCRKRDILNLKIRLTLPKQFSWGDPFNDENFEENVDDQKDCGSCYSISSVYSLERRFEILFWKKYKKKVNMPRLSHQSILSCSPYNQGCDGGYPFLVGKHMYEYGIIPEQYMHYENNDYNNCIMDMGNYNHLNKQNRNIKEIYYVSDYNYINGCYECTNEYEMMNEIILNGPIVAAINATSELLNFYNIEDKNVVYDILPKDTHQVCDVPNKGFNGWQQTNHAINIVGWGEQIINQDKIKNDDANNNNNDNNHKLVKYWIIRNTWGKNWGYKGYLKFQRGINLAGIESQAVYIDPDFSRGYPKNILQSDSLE

inhibition [1]	inhibition [3]	inhibition [5]	inhibition [7]	SMILES	Activity (Plasmodium falciparum [2])	inhibition (Plasmodium falciparum [4])	inhibition (Plasmodium falciparum [6])
Active	Active	Active	inactive	CCC[C@H](N)C(=O)N[C@H](/C=C/S(=O)(=O)c1ccccc1)CCc1ccccc1	Active	Active	Active
Active	Active	Active	inactive	C[C@H](N)C(=O)N[C@H](/C=C/S(=O)(=O)c1ccccc1)CCc1ccccc1	Active	Active	Active
